Here are results for 24 sequences from the EternaBench riboswitch data.

The subject of this data set is MS2 coat protein. The data set can be described thus: apparent Kd, MS2 coat protein; higher = weaker binding; RNA-MaP array; FMN 200 µM where present. The method, boiled down: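 Apparent Kd: the median of filtered binding-curve fits from single clusters. Designs were transcribed on Illumina sequencing-chip clusters by stalled E. coli RNA polymerase and titrated with SNAP-549-labelled MS2 coat protein from 0.7 or 1.5 nM, doubling to 3 µM, in 100 mM Tris-HCl pH 7.5, 80 mM KCl, 4 mM MgCl2, BSA, DTT, yeast tRNA and Tween-20. Each series ran without and then with constant ligand, and green signal was normalised to red-channel RNA signal and control-cluster median Fmax.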

The mark [1] stands for this setting: designed as: OFF switch for flavin mononucleotide, no ligand.
Setting [2] is: ligand present: flavin mononucleotide, designed as: OFF switch for flavin mononucleotide.
[3] abbreviates: designed as: ON switch for flavin mononucleotide, no ligand.
[4] abbreviates: ligand present: flavin mononucleotide, designed as: ON switch for flavin mononucleotide.

For orientation: apparent Kd means the concentration giving half-maximal binding under the conditions of the assay. For “GGAUAGGACAGAGGAUAUACGAGCUAGAGAUACUAGCAAAAUUUCCUCACAUGAGGAUCACCCAUGUAGAAGGCUGUCCUAUCG”, the “apparent Kd” value under setting [1] stood at 17.5 nM and the “apparent Kd” value under setting [2] was found to be 536 nM.

“GACAUGAGGAUCACCCAUGUCCAUGCAAGAGUAGUUGAGACCAGAAGGACCGUGCGGAAUGCAGGGUAGGAUAUGGAGCCCUCA”: the “apparent Kd” value came out at 36.8 nM under setting [3] and 9.38 nM under setting [4].

Consider “CUAUUACGAGGAUAUGAUUUAAAUAACAUGAGGAUCACCCAUGUUUUUACGUUAUUUUGUUUAGAAGGCGUAUUGU”, for which the “apparent Kd” value amounted to 52.9 nM under setting [1] and 35.7 nM under setting [2].

As for “CAUAGGCGAGGAUAUACAUGAGGAUCACCCAUGUAAGGAAACCUGGCAGACUCAGAAUGUAGAAGGCGCACUGA”, the “apparent Kd” value worked out at 21.6 nM under setting [1] and 41 nM under setting [2].

For the sequence “GUAAUUAAGAGAGGAUAUUGACAUGAGGAUCACCCAUGUAUUUGGGAGUGUUUACUGAAUUCUUACGAGAAGGCUUUUAAAUAC”, the “apparent Kd” value under setting [1] was 89.2 nM and the “apparent Kd” value under setting [2] worked out at 178 nM.

In the case of “UAUGUGUCAGGAUAUGGAUUAGUUCGGGAUUCGGAACUGGUUCAGAAGGGACAUGAGGAUCACCCAUGUUUUUC”, the “apparent Kd” value by setting is: under setting [1], 33.1 nM; under setting [2], 169 nM.

“GGUGCGCCAAGCCUUAAGACCGAACAUGAGGAUCACCCAUGUGAGGAUAUGACAGACGAAAGAAGUCAGAAGGCAUAAGGGUGG”: the “apparent Kd” value by setting is: under setting [1], 7.12 nM; under setting [2], 10.1 nM.

On to “GUAGCAUAAUCAGGAUAUUCAGAGAAUAAAUAAACAUGAGGAUCACCCAUGUGGCGAAAGCCUAGGGAGAAGGGAUAAUGCUAC”, for which the “apparent Kd” value was found to be 118 nM under setting [3] and 24.8 nM under setting [4].

Regarding “CCCGUGUUAGGAUAUACGGCACACCUGCCAGCAGGUGUAUAGUAGAAGGAACAUGAGGAUCACCCAUGUAUAGC”, the “apparent Kd” value was 38.1 nM under setting [1] and 36 nM under setting [2].

On to “GGCUAGUCAGGAUAUACGAACAUGUCAAAAGACGUGAAGGGACAUGAGGAUCACCCAUGUAGAAGGGACUAGCU”, for which the “apparent Kd” value by setting is: under setting [1], 24.8 nM; under setting [2], 165 nM.

As to “UUAUUUUGUCAAGGAUAUGUAUUAUUGAUUUGAAAACAUGAGGAUCACCCAUGUAUAUGGUGGGAACAGAAGGUGAAUAAGUAA”, the “apparent Kd” value is, setting by setting: under setting [1], 248 nM; under setting [2], 235 nM.

“GCGUUUGUAUCACAUGUAUUACAUGAGGAUCACCCAUGUUACUAGGAUAUGUAUUAGUAUUAUCAACAGAAGGAGUAAGAACGC”: the “apparent Kd” value worked out at 17.5 nM under setting [1] and 18.3 nM under setting [2].

With “CUAUGCCGAAUAGGAUAUUCGAUCAAAAGGAUAGAAGAAGGGUUACAUGAGGAUCACCCAUGUAUGCACAUGAGGAUCCCUUAG”, the “apparent Kd” value is, setting by setting: under setting [1], 279 nM; under setting [2], 316 nM.

On to “UUGGACGUCGUAGGAUAUGUAGGAUAUUCCUACAUGAGGAUCACCCAUGUUGACAUGGAAGAAGGACAGAAGGACGAUAUCCAU”, for which the “apparent Kd” value by setting is: under setting [3], 289 nM; under setting [4], 5.01 nM.

As for “GCGCAGCCGGGUGAGGAUAUCGGUGGUAAAACAUGAGGAUCACCCAUGUCCGAAGCUCGGACUUCCGAGAAGGCGCCCAGCUGCA”, the “apparent Kd” value was found to be 115 nM under setting [3] and 14.4 nM under setting [4].

Take “UCGGCGCGAGGAUAUGCGGCUGGUGCUUCGGGCCCUCGCGUACAUGAGGAUCACCCAUGUAGAAGGCGCGCCGC”: the “apparent Kd” value by setting is: under setting [1], 32.2 nM; under setting [2], 38.6 nM.

Consider “UGUUGGAGCAGAGGAUAUACAUGAGGAUCACCCAUGUAAUAAAGUGAAGCCUGGAAACAGGCAAUGUAGAAGGCUGCUCCGACA”, for which the “apparent Kd” value by setting is: under setting [1], 10.1 nM; under setting [2], 73.6 nM.

In the case of “AGCCUACAUGAGGAUCACCCAUGUCAGGAUAUCUCGCGACAUGUCAAGUUCACGUUGCAGAGAAGGGACUCGGG”, the “apparent Kd” value by setting is: under setting [1], 56.6 nM; under setting [2], 63.6 nM.

For “UGAUCGAGAGAUCUUAGAUUCUGGUAGGAUAUAAAACAAUUGCGCUUUACAUGAGGAUCACCCAUGUAGAAGGACUAGAGUCUA”, the “apparent Kd” value by setting is: under setting [1], 6.72 nM; under setting [2], 5.96 nM.

With “ACACAUGAGGAUCACCCAUGUAGCUGGCGUCUGCGCCAGCCACAGGAUAUACGGCUACACAAGCCGUAGAAGGGUGAUAAACAC”, the “apparent Kd” value is, setting by setting: under setting [3], 62.9 nM; under setting [4], 27.2 nM.

Turning to “AUCCUACAUGAGGAUCACCCAUGUCAGGAUAUCCAAGAAAUGUGGCCGUAUCGGCCACGGAGAAGGGACGGGUG”, the “apparent Kd” value runs as follows: under setting [1], 40 nM; under setting [2], 60.8 nM.

Turning to “UUUUCGUGAGGAUAUCAGUAGUAAAUAAAUAAAAUUACUACUGAGAAGGCACAUGAGGAUCACCCAUGUUCCUU”, the “apparent Kd” value under setting [1] came to 12.7 nM and the “apparent Kd” value under setting [2] was 22.9 nM.

On to “UCUGGGUCUGUGAGGAUAUUGGGUCUGAAAGGGCUCGAGAAGGCACAUGAGGAUCACCCAUGUAAGGGCUCGGG”, for which the “apparent Kd” value reads like this: under setting [1], 27.6 nM; under setting [2], 21.6 nM.

With “GGAGCAACAUGAGGAUCACCCAUGUAGGAUAUCGCUAUUGUAAUCAUGAAACAUGAUUACAAUAGCGAGAAGGACAUAUGCUCC”, the “apparent Kd” value under setting [1] came to 6.02 nM and the “apparent Kd” value under setting [2] amounted to 9.16 nM.
